Assay results collected from several papers.
Compare with care: the assays were run in different laboratories. pIC50: −log10 of the molar value.

| SMILES | target or system | test | test system | setting | measurement | value |
| --- | --- | --- | --- | --- | --- | --- |
| COc1ccc2/c(=N/c3ccccc3NC(=O)[C@@H](N)C(C)(C)C)cc(-c3ccc4c(c3)OCO4)oc2c1 | NCI-H1975 | cell growth or viability, CCK-8 | – | 1 µM | inhibition | 9.4% |
| CCCn1cnc2ccc(-c3ccc(NC(=O)CC(C)CC)nc3)cc2c1=O (stereo not drawn) | NCI-H1975 | cell growth or viability, CCK-8 | – | 72 h | pIC50 | 5.87 |
| Nc1nc2c(ncn2COCCO)c(=O)[nH]1 | Human alphaherpesvirus 2 | viral replication, inhibitor, qPCR | BEAS-2B | – | pIC50 | 6.80 |
| O=C(Nc1nc2cc(-c3ccc4ncn(Cc5ccccc5)c(=O)c4c3)ccc2s1)NC1CCCCC1 | NCI-H1975 | cell growth or viability, MTT | – | 72 h | pIC50 | < 4.70 |
| c1ccc(Oc2ccc(Nc3c4c(nc5ccccc35)CCC4)cc2)cc1 | Leishmania amazonensis | parasite growth, MTT | – | promastigote | pIC50 | 5.96 |
| O=C(Nc1nc2cc(-c3ccc4ncn(Cc5ccccc5)c(=O)c4c3)ccc2s1)c1ccccc1 | NCI-H1975 | cell growth or viability, MTT | – | 72 h | pIC50 | < 4.70 |
| O=C(Nc1ccc(-c2ccc3ncn(Cc4ccccc4)c(=O)c3c2)cn1)C1CCCC1 | NCI-H1975 | cell growth or viability, CCK-8 | – | 72 h | pIC50 | < 5.00 |
| CCNC(=O)Nc1nc2cc(-c3ccc4ncn(Cc5ccccc5)c(=O)c4c3)ccc2s1 | NCI-H1975 | cell growth or viability, MTT | – | 72 h | pIC50 | 5.00 |
| NCC(=O)Nc1ccccc1/N=c1\cc(-c2ccc3c(c2)OCO3)oc2c(N)cccc12 | NCI-H1975 | cell growth or viability, CCK-8 | – | 1 µM | inhibition | 4.64% |
| Cc1ccc(C(=O)Nc2ccc(-c3ccc4ncn(Cc5ccccc5)c(=O)c4c3)cn2)cc1 | NCI-H1975 | cell growth or viability, CCK-8 | – | 72 h | pIC50 | < 5.00 |
| CCCCn1cnc2ccc(-c3ccc4sc(NC(=O)Nc5ccc(F)cc5)nc4c3)cc2c1=O | NCI-H1975 | cell growth or viability, MTT | – | 72 h | pIC50 | 6.16 |
| NCCCCC(=O)Nc1ccccc1/N=c1\cc(-c2ccc3c(c2)OCO3)oc2ccccc12 | NCI-H1975 | cell growth or viability, CCK-8 | – | 1 µM | inhibition | -2.12% |
| CCCC(=O)Nc1ccc(-c2ccc3ncn(Cc4ccccc4)c(=O)c3c2)cn1 | NCI-H1975 | cell growth or viability, CCK-8 | – | 72 h | pIC50 | < 5.00 |
| CCOc1ccc(Nc2c3c(nc4ccccc24)CCC3)cc1 | Leishmania amazonensis | parasite growth, MTT | – | promastigote | pIC50 | 5.84 |
| NCCC(=O)Nc1ccccc1/N=c1\cc(-c2ccc3oc(N)nc3c2)oc2ccccc12 | NCI-H1975 | cell growth or viability, CCK-8 | – | 1 µM | inhibition | 24.3% |
